We go through 20 compounds from ChEMBL document CHEMBL1275410, “Synergy between polyethylenimine and different families of antibiotics against a resistant clinical isolate of Pseudomonas aeruginosa” (2008).

Converted amounts (≈) assume the structure as drawn. The source made the active and inactive calls. The rule behind the calls is not given here.

In general, MIC refers to the lowest concentration that inhibits growth of the organism.

Common to all, as to assay type: functional
Assay [1] deals with Pseudomonas aeruginosa. Nature of the assay: FIC index, ratio of MIC for Pseudomonas aeruginosa 100609 in presence of 250 ug/ml polyethylenimine to MIC for Pseudomonas aeruginosa 100609.
The subject of assay [2] is Pseudomonas aeruginosa. Nature of the assay: Antibacterial activity against Pseudomonas aeruginosa 100609 assessed as reduction in bacterial count at 0.25 times MIC after 9 hrs by time-kill assay in presence of 250 ug/ml polyethylenimine relative to control. The method, boiled down: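 Time-kill assay: TSB was seeded from a 17-h preculture to 5 × 10^7 CFU/ml (set by OD660). Antibiotic was at 25% of MIC, with PEI at a final 250 nM (legend gives 250 μg/ml). Controls were PEI alone, antibiotic alone and bacteria alone. Viable counts on LB agar were taken at 0, 1.5, 3, 6 and 9 h, in triplicate. Synergy was a ≥2.0 mean log10 CFU/ml drop versus antibiotic alone.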

For assay [3], the system named is Pseudomonas aeruginosa. Nature of the assay: Antibacterial activity against Pseudomonas aeruginosa 100609 after 20 hrs by broth microdilution assay. The method, boiled down: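 Broth microdilution in TSB per CLSI: a 5 × 10^5 CFU/ml inoculum (OD660 0.02) was added to serial twofold antibiotic dilutions. Plates were shaken at 37°C for 20 h. MIC was the lowest concentration with no visible growth, determined in triplicate.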
Background: Broth dilution looks for growth in wells or tubes with falling amounts of substance.

Assay [4] concerns Pseudomonas aeruginosa. The assay can be described thus: FIC index, ratio of MIC for Pseudomonas aeruginosa 25619 in presence of 250 ug/ml polyethylenimine to MIC for Pseudomonas aeruginosa 25619. The method, boiled down:
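Checkerboard combination of PEI (mean MW 10 kDa) with antibiotic against P. aeruginosa ATCC 25619, in TSB inoculated at about 5 × 10^5 CFU/ml, run in triplicate. ΣFIC was derived from the combination; 0.5 to 2.0 is read as indifference and ≥4.0 as antagonism.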

[5] abbreviates: Pseudomonas aeruginosa, 100609, 20 h.

Turning to `CN[C@H](CC(C)C)C(=O)N[C@H]1C(=O)N[C@@H](CC(N)=O)C(=O)N[C@H]2C(=O)N[C@H]3C(=O)N[C@H](C(=O)N[C@H](C(=O)O)c4cc(O)cc(O)c4-c4cc3ccc4O)[C@H](O)c3ccc(c(Cl)c3)Oc3cc2cc(c3O[C@@H]2O[C@H](CO)[C@@H](O)[C@H](O)[C@H]2O[C@H]2C[C@](C)(N)[C@H](O)[C@H](C)O2)Oc2ccc(cc2Cl)[C@H]1O` [VANCOMYCIN], the “fractional inhibitory concentration index (FICI)” value in assay [1] stood at 3.4. Also, the result in assay [2] was inactive. Further, the MIC in assay [3] (setting [5]) was 1120 µg/mL (≈ 773 µM).

For the compound `CN(C)[C@@H]1C(O)=C(C(N)=O)C(=O)[C@@]2(O)C(O)=C3C(=O)c4c(O)cccc4[C@@](C)(O)[C@H]3C[C@@H]12` [TETRACYCLINE], the “fractional inhibitory concentration index (FICI)” value in assay [1] turned out to be 1. The same compound showed an MIC in assay [3] (setting [5]) of 20 µg/mL (≈ 45 µM).

Turning to `NC[C@H]1O[C@H](O[C@H]2[C@H](O)[C@@H](O[C@H]3O[C@H](CO)[C@@H](O)[C@H](N)[C@H]3O)[C@H](N)C[C@@H]2N)[C@H](N)C[C@@H]1O` [TOBRAMYCIN], in assay [1], the “fractional inhibitory concentration index (FICI)” value is 4.81. The compound further yielded an MIC in assay [3] (setting [5]) of 50 µg/mL (≈ 107 µM).

Regarding `CO[C@@H]1[C@@H](OC(N)=O)[C@@H](O)[C@H](Oc2ccc3c(O)c(NC(=O)c4ccc(O)c(CC=C(C)C)c4)c(=O)oc3c2C)OC1(C)C` [NOVOBIOCIN], the entries for the “fractional inhibitory concentration index (FICI)” value in assay [4] and in assay [1] were 0.35 and 0.1, respectively. Further, the “fold change (FC)” value in assay [2] worked out at 100000000. The compound also returned an MIC in assay [3] (setting [5]) of 1600 µg/mL (≈ 2610 µM).

As to `CO/N=C(\C(=O)N[C@@H]1C(=O)N2C(C(=O)O)=C(COC(C)=O)CS[C@H]12)c1csc(N)n1` [CEFOTAXIME], the “fractional inhibitory concentration index (FICI)” value in assay [1] worked out at 0.14. In assay [3] (setting [5]), this compound registered a minimal inhibitory concentration (MIC) of 960 µg/mL (≈ 2110 µM).

As for `CC[C@H]1OC(=O)[C@H](C)[C@@H](O[C@H]2C[C@@](C)(OC)[C@@H](O)[C@H](C)O2)[C@H](C)[C@@H](O[C@@H]2O[C@H](C)C[C@H](N(C)C)[C@H]2O)[C@](C)(O)C[C@@H](C)C(=O)[C@H](C)[C@@H](O)[C@]1(C)O` [ERYTHROMYCIN], the “fractional inhibitory concentration index (FICI)” value in assay [1] turned out to be 1. In assay [3] (setting [5]), this compound showed a minimal inhibitory concentration (MIC) of 140 µg/mL (≈ 191 µM).

Turning to `CC1(C)S[C@@H]2[C@H](NC(=O)C(C(=O)O)c3ccccc3)C(=O)N2[C@H]1C(=O)O` (some centres undefined) [CARBENICILLIN], in assay [3] (setting [5]), it took 2240 µg/mL (≈ 5920 µM) to inhibit growth (MIC).

Consider `O=C(N[C@H](CO)[C@H](O)c1ccc([N+](=O)[O-])cc1)C(Cl)Cl` [CHLORAMPHENICOL], for which the “fractional inhibitory concentration index (FICI)” value in assay [1] worked out at 0.41. The “fold change (FC)” value in assay [2] was determined as 100000. For the same compound, the lowest concentration to inhibit growth in assay [3] (setting [5]) (MIC) was 100 µg/mL (≈ 309 µM).

For the compound `NC[C@@H]1O[C@@H](O[C@H]2[C@H](O)[C@@H](O[C@H]3O[C@H](CO)[C@@H](O)[C@H](N)[C@H]3O)[C@H](N)C[C@@H]2N)[C@@H](O)[C@H](O)[C@H]1O` [KANAMYCIN A], the “fractional inhibitory concentration index (FICI)” value in assay [1] is 1.21. Also, the MIC in assay [3] (setting [5]) is 1600 µg/mL (≈ 3300 µM).

With `O=C(O)c1cn(C2CC2)c2cc(N3CCNCC3)c(F)cc2c1=O` [CIPROFLOXACIN], the “fractional inhibitory concentration index (FICI)” value in assay [1] turned out to be 1. Moreover, in assay [3] (setting [5]), inhibition of growth (MIC) required 30 µg/mL (≈ 90.5 µM).

With `CC1COc2c(N3CCN(C)CC3)c(F)cc3c(=O)c(C(=O)O)cn1c23` (centres undefined) [OFLOXACIN], the “fractional inhibitory concentration index (FICI)” value in assay [1] was determined as 1. This compound displayed an MIC in assay [3] (setting [5]) of 10 µg/mL (≈ 27.7 µM).

In the case of `CCn1cc(C(=O)O)c(=O)c2cc(F)c(N3CCNCC3)cc21` [NORFLOXACIN], the “fractional inhibitory concentration index (FICI)” value in assay [1] was determined as 0.68. For the same compound, the MIC in assay [3] (setting [5]) came out at 15 µg/mL (≈ 47 µM).

In assay [3] (setting [5]), `CCN1CCN(C(=O)N[C@@H](C(=O)N[C@@H]2C(=O)N3[C@@H]2SC(C)(C)[C@@H]3C(=O)O)c2ccccc2)C(=O)C1=O` [PIPERACILLIN] had an MIC of 40 µg/mL (≈ 77.3 µM).

In the case of `CC1(C)S[C@@H]2[C@H](NC(=O)[C@H](N)c3ccccc3)C(=O)N2[C@H]1C(=O)O` [AMPICILLIN], it took 2240 µg/mL (≈ 6410 µM) to inhibit growth in assay [3] (setting [5]) (MIC).

For the compound GENTAMICIN, the fractional inhibitory concentration index (FICI) in assay [1] amounted to 1.72. The same compound displayed an MIC in assay [3] of 1120 µg/mL.

As for `CC1(C)S[C@@H]2[C@H](NC(=O)[C@H](C(=O)O)c3ccsc3)C(=O)N2[C@H]1C(=O)O` [TICARCILLIN], the lowest concentration to inhibit growth in assay [3] (setting [5]) (MIC) was 1120 µg/mL (≈ 2910 µM).

In the case of COLISTIN, the fractional inhibitory concentration index (FICI) in assay [1] is 2.01. In assay [3], this compound came in with an MIC of 5 µg/mL.

For the compound `CC(C)(O/N=C(\C(=O)N[C@@H]1C(=O)N2C(C(=O)[O-])=C(C[n+]3ccccc3)CS[C@H]12)c1csc(N)n1)C(=O)O` [CEFTAZIDIME], the entries for the “fractional inhibitory concentration index (FICI)” value in assay [4] and in assay [1] were 0.09 and 0.04, respectively. The “fold change (FC)” value in assay [2] was determined as 100000. The compound further displayed an MIC in assay [3] (setting [5]) of 400 µg/mL (≈ 732 µM).

`CO[C@H]1/C=C/O[C@@]2(C)Oc3c(C)c(O)c4c(O)c(c(/C=N/N5CCN(C)CC5)c(O)c4c3C2=O)NC(=O)/C(C)=C\C=C\[C@H](C)[C@H](O)[C@@H](C)[C@@H](O)[C@@H](C)[C@H](OC(C)=O)[C@@H]1C` [RIFAMPIN]: in assay [1], the “fractional inhibitory concentration index (FICI)” value was 0.05. Moreover, in assay [2], the “fold change (FC)” value came out at 100000. Besides, 20 µg/mL (≈ 24.3 µM) was the least that counted as inhibitory in assay [3] (setting [5]) (MIC).

Consider POLYMYXIN B, for which the fractional inhibitory concentration index (FICI) in assay [1] came out at 2.01. For the same compound, the outcome in assay [2] was inactive. The compound further registered an MIC in assay [3] of 5 µg/mL.
